# ChEMBL document CHEMBL6134900 (J Med Chem, 2025)
# Active and inactive are the calls of the source. The rule behind the calls is not given here.
# What was measured:
# HCC44 = assay: (§1) Inhibition of colony formation in human HCC44 cells harboring wild type SMARCA4 incubated for 9 to 14 days by crystal violet staining based assay; format: functional, cell-based; conditions: dose 0.001-10 µM, time 9-14 day
# Summary of the method: (§2)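 Single cells, 0.5–2 × 10^3 per well in 6-well plates, in RPMI with 10% FBS. Grown 9–14 days in drug-containing medium, refreshed every fifth day. Fixed in 10% formalin, stained with 0.01% crystal violet. Total colony area quantified and expressed relative to DMSO. n = 3 biological replicates. IC50 ratio is wild-type over mutant.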
# [1] = as §1; format: functional, cell-based; summary of the method: as §2
# NCI-H2122 = assay: (§3) Inhibition of colony formation in human NCI-H2122 cells harboring wild type SMARCA4 incubated for 9 to 14 days by crystal violet staining based assay; format: functional, cell-based; conditions: dose 0.001-10 µM, time 9-14 day; summary of the method: as §2
# [2] = as §3; format: functional, cell-based; summary of the method: as §2
# [3] = AUC (0 to infinity) in male CD-1 (ICR) mouse at 25 mg/kg, ip measured up to 24 hrs by LC-MS/MS analysis; format: ADME, organism-based; conditions: in vivo
# Summary of the method: (§4)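 Single 25 mg/kg dose. IP vehicle was 5% DMSO/5% solutol/90% water at 1.25 mg/mL, final pH 4.39, clear solution. Oral vehicle was 0.5% methylcellulose/0.2% Tween 80 in water, opaque suspension. Plasma sampled at 0.25, 0.5, 1, 2, 4, 8 and 24 h. Plasma protein-precipitated with internal standard in acetonitrile, then LC-MS/MS. n = 3 mice per time point, mean.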
# [4] = molecular target: T1, Protein cereblon/SWI/SNF-related matrix-associated actin-dependent regulator of chromatin subfamily A member 4 (Homo sapiens, UniProt P51532+Q96SW2); assay: PROTAC activity at CRBN/SMARCA4 in human NCI-H1792 cells harboring wild type SMARCA4 assessed as induction of SMARCA4 degradation incubated for 48 hrs by immunoblot analysis; format: cell-based
# T1 sequence (P51532 whole entry): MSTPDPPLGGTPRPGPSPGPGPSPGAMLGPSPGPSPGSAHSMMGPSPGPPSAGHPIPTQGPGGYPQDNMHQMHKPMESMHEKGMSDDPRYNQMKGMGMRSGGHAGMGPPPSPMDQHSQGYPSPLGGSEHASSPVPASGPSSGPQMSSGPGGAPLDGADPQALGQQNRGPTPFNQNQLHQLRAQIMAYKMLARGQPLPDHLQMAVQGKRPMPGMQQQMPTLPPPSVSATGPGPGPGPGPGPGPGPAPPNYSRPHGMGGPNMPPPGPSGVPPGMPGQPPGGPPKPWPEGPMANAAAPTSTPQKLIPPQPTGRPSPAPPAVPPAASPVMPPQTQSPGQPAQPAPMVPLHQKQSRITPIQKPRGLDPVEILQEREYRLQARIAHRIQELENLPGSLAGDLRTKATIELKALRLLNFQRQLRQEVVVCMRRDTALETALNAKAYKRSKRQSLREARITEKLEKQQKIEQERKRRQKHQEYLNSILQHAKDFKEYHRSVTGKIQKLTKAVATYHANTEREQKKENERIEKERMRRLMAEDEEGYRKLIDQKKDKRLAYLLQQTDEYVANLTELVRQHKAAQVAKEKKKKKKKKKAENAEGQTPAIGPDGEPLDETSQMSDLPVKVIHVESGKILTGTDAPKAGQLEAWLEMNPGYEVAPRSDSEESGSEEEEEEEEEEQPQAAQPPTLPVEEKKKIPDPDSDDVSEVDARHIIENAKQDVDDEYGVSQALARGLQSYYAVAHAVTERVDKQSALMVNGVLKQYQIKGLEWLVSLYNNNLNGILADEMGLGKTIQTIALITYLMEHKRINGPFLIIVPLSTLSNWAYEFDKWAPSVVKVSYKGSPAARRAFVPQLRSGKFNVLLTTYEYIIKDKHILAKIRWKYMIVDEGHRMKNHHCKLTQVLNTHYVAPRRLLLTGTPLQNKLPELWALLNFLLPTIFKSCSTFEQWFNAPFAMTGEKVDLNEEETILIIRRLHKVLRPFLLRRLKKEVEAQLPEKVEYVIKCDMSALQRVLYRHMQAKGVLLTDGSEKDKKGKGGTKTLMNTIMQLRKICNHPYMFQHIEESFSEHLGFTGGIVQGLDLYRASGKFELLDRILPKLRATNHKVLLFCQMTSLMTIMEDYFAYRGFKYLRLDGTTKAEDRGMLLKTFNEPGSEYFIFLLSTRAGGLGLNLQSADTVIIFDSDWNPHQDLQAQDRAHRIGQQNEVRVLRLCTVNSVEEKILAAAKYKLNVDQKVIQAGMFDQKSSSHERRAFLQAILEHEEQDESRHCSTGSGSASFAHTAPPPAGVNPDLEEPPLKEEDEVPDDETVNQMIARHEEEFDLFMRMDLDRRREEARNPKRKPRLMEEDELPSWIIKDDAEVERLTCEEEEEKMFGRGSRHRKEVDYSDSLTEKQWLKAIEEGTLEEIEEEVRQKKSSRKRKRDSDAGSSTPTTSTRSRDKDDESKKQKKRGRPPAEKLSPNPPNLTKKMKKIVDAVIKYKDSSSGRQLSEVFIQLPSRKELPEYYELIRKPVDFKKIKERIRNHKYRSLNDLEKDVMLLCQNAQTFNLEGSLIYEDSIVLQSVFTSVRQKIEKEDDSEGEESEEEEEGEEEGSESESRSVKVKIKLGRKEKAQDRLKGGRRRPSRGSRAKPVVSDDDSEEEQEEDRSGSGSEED
# T1 sequence (Q96SW2 whole entry): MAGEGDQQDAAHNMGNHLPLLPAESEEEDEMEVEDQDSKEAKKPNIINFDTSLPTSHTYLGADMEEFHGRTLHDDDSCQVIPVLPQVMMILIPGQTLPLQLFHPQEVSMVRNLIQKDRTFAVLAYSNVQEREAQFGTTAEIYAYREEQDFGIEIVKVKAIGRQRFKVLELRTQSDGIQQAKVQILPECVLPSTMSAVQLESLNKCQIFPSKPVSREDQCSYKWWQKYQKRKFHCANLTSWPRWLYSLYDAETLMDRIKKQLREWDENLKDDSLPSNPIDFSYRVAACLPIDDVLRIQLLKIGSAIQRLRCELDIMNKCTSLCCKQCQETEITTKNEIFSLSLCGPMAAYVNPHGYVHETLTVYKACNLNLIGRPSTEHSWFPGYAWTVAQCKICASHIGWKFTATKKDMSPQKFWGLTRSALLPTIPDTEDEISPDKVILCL
# Summary of the method: (§5)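 H1792 (SMARCA4-WT) cells in RPMI with 10% FBS were treated with 1 nM–10 μM for 24 or 48 h. Cells were lysed in RIPA and immunoblotted for SMARCA2, SMARCA4 and β-actin. Bands were quantified and normalised to β-actin, with DMSO set at 100%. DC50 and Dmax were derived by nonlinear regression. n = 3 biological replicates.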
# [5] = molecular target: T2, Protein cereblon/SWI/SNF-related matrix-associated actin-dependent regulator of chromatin subfamily A member 2 (Homo sapiens, UniProt P51531+Q96SW2); assay: PROTAC activity at CRBN/SMARCA2 in human NCI-H2126 cells harboring mutated SMARCA4 assessed as induction of SMARCA2 degradation incubated for 48 hrs by immunoblot analysis; format: cell-based
# Summary of the method: (§6)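 SMARCA4-mutant H322, HCC515, H2030 and H2126 cells were treated as indicated. SMARCA2 was immunoblotted in RIPA lysates and quantified after normalisation to β-actin. Expression is given relative to DMSO-treated cells, and Dmax was derived by nonlinear regression.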
# Target sequence in this assay (P51531 whole entry, looked up, change not shown): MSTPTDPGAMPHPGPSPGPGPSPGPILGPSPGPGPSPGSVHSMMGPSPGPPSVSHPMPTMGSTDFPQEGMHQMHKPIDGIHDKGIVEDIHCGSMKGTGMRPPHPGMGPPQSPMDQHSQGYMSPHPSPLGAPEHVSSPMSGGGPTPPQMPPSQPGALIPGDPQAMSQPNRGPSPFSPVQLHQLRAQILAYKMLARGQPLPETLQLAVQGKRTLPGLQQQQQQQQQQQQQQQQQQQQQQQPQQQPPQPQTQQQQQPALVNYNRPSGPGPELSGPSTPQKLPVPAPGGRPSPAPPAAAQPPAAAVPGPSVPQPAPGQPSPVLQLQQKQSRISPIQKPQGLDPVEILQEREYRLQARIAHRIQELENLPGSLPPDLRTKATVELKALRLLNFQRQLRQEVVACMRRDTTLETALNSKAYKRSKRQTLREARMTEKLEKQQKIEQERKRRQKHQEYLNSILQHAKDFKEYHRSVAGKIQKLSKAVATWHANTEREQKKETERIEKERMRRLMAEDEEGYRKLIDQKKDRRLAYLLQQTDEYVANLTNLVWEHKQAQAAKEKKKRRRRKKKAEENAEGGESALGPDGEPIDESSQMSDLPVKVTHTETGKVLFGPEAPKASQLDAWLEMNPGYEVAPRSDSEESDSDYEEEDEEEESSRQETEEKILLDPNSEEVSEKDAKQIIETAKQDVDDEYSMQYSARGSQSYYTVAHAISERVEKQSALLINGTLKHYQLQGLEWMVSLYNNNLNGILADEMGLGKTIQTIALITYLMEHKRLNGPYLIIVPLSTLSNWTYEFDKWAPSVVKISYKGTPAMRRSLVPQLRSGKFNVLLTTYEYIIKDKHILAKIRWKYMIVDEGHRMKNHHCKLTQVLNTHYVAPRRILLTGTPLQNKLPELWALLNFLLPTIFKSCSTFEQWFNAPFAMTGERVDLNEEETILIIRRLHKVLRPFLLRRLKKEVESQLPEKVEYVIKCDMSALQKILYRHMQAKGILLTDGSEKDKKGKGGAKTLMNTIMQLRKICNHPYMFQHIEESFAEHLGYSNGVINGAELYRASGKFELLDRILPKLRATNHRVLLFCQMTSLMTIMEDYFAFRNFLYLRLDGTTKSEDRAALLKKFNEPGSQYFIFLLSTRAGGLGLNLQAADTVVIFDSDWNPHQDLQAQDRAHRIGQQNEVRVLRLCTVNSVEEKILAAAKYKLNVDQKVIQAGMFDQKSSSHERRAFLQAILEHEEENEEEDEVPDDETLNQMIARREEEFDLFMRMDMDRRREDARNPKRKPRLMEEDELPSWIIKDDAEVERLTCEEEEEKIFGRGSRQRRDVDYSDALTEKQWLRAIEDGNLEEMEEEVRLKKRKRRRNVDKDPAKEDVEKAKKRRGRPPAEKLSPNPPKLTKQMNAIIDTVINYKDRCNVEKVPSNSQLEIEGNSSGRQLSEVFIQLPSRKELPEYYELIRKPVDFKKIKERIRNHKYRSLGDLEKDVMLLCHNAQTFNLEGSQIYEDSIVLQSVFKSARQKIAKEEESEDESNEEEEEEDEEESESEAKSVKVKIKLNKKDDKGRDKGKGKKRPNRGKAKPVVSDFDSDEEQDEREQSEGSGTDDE
# Target sequence in this assay (Q96SW2 whole entry, looked up, change not shown): as the sequence (Q96SW2 whole entry) above
# [6] = molecular target: T2, Protein cereblon/SWI/SNF-related matrix-associated actin-dependent regulator of chromatin subfamily A member 2; assay: PROTAC activity at CRBN/SMARCA2 in human NCI-H1792 cells harboring wild type SMARCA4 assessed as induction of SMARCA2 degradation incubated for 24 hrs by immunoblot analysis; format: cell-based; summary of the method: as §5
# Target sequence in this assay (P51531 whole entry): as the sequence (P51531 whole entry, looked up, change not shown) above
# Target sequence in this assay (Q96SW2 whole entry): as the sequence (Q96SW2 whole entry) above
# [7] = molecular target: T1, Protein cereblon/SWI/SNF-related matrix-associated actin-dependent regulator of chromatin subfamily A member 4; assay: PROTAC activity at CRBN/SMARCA4 in human NCI-H1792 cells harboring wild type SMARCA4 assessed as induction of SMARCA4 degradation incubated for 24 hrs by immunoblot analysis; format: cell-based; summary of the method: as §5
# [8] = AUC (0 to last) in male CD-1 (ICR) mouse at 25 mg/kg, po measured up to 24 hrs by LC-MS/MS analysis; format: ADME, organism-based; conditions: in vivo; summary of the method: as §4
# [9] = Metabolic stability in mouse liver microsomes assessed as compound remaining by measuring fold change in absence of NADPH measured after 60 mins by LC-MS/MS analysis; format: ADME, Microsome; conditions: 1 h
# Summary of the method: (§7)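 Microsomes at 0.5 mg protein/mL preincubated with compound for 10 min at 37 °C. The NCF60 control received 100 mM potassium phosphate buffer in place of the NADPH regenerating system and was incubated 1 h at 37 °C. Quenched with cold acetonitrile containing tolbutamide and labetalol internal standards, centrifuged, supernatant analyzed by LC-MS/MS. Fraction remaining reported.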
# [10] = Toxicity in female athymic nude mouse xenografted with human NCI-H2030 cells harboring SMARCA4 mutant assessed as change in body weight at 5 mg/kg, po administered once daily via gavage for 17 days relative to control; format: organism-based; conditions: in vivo, 408 h, time 17 day
# Summary of the method: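 10 × 10^6 H2030 cells in PBS:Matrigel 1:1, 200 μL, injected subcutaneously into flanks of 6–8-week-old females. Randomized at mean tumor volume <200 mm3. Oral gavage once daily in 10% DMSO, 40% PEG300, 1% Tween-80, 49% saline. Caliper tumor volume and body weight monitored, mean ± SEM.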
# [11] = Cmax in male CD-1 (ICR) mouse at 25 mg/kg, ip measured up to 24 hrs by LC-MS/MS analysis; format: ADME, organism-based; conditions: in vivo; summary of the method: as §4
# [12] = molecular target: T2, Protein cereblon/SWI/SNF-related matrix-associated actin-dependent regulator of chromatin subfamily A member 2; assay: PROTAC activity at CRBN/SMARCA2 in human H322 cells harboring mutated SMARCA4 assessed as induction of SMARCA2 degradation incubated for 48 hrs by immunoblot analysis; format: cell-based; summary of the method: as §6
# Target sequence in this assay (P51531 whole entry, looked up, change not shown): as the sequence (P51531 whole entry, looked up, change not shown) above
# Target sequence in this assay (Q96SW2 whole entry, looked up, change not shown): as the sequence (Q96SW2 whole entry) above
# [13] = molecular target: T2, Protein cereblon/SWI/SNF-related matrix-associated actin-dependent regulator of chromatin subfamily A member 2; assay: PROTAC activity at CRBN/SMARCA2 in human NCI-H2030 cells harboring mutated SMARCA4 assessed as induction of SMARCA2 degradation incubated for 48 hrs by immunoblot analysis; format: cell-based; summary of the method: as §6
# Target sequence in this assay (P51531 whole entry, looked up, change not shown): as the sequence (P51531 whole entry, looked up, change not shown) above
# Target sequence in this assay (Q96SW2 whole entry, looked up, change not shown): as the sequence (Q96SW2 whole entry) above
# [14] = Half life in male CD-1 (ICR) mouse at 25 mg/kg, ip measured up to 24 hrs by LC-MS/MS analysis; format: ADME, organism-based; conditions: in vivo; summary of the method: as §4
# [15] = Metabolic stability in human liver microsomes assessed as compound remaining by measuring fold change in absence of NADPH measured after 60 mins by LC-MS/MS analysis; format: ADME, Microsome; conditions: 1 h; summary of the method: as §7
# [16] = Cmax in male CD-1 (ICR) mouse at 25 mg/kg, po measured up to 24 hrs by LC-MS/MS analysis; format: ADME, organism-based; conditions: in vivo; summary of the method: as §4
# NCI-H1568 = assay: (§8) Inhibition of colony formation in human NCI-H1568 cells harboring SMARCA4 mutant incubated for 9 to 14 days by crystal violet staining based assay; format: functional, cell-based; conditions: dose 0.001-10 µM, time 9-14 day; summary of the method: as §2
# [17] = as §8; format: functional, cell-based; summary of the method: as §2
# [18] = molecular target: T2, Protein cereblon/SWI/SNF-related matrix-associated actin-dependent regulator of chromatin subfamily A member 2; assay: PROTAC activity at CRBN/SMARCA2 in human NCI-H1792 cells harboring wild type SMARCA4 assessed as induction of SMARCA2 degradation incubated up to 96 hrs by immunoblot analysis; format: cell-based
# [19] = molecular target: T2, Protein cereblon/SWI/SNF-related matrix-associated actin-dependent regulator of chromatin subfamily A member 2; assay: PROTAC activity at CRBN/SMARCA2 in human HCC515 cells harboring mutated SMARCA4 assessed as induction of SMARCA2 degradation incubated for 48 hrs by immunoblot analysis; format: cell-based; summary of the method: as §6
# Target sequence in this assay (P51531 whole entry, looked up, change not shown): as the sequence (P51531 whole entry, looked up, change not shown) above
# Target sequence in this assay (Q96SW2 whole entry, looked up, change not shown): as the sequence (Q96SW2 whole entry) above
# [20] = AUC (0 to last) in male CD-1 (ICR) mouse at 25 mg/kg, ip measured up to 24 hrs by LC-MS/MS analysis; format: ADME, organism-based; conditions: in vivo; summary of the method: as §4
# NCI-H1693 = assay: Inhibition of colony formation in human NCI-H1693 cells harboring SMARCA4 mutant incubated for 9 to 14 days by crystal violet staining based assay; format: functional, cell-based; conditions: for inhibition: dose 0.001-10 µM, time 9-14 day; summary of the method: as §2
# [21] = molecular target: T2, Protein cereblon/SWI/SNF-related matrix-associated actin-dependent regulator of chromatin subfamily A member 2; assay: PROTAC activity at CRBN/SMARCA2 in human NCI-H1792 cells harboring wild type SMARCA4 assessed as induction of SMARCA2 degradation incubated for 48 hrs by immunoblot analysis; format: cell-based; summary of the method: as §5
# Target sequence in this assay (P51531 whole entry): as the sequence (P51531 whole entry, looked up, change not shown) above
# Target sequence in this assay (Q96SW2 whole entry): as the sequence (Q96SW2 whole entry) above
SMILES,inhibition (HCC44),IC50 [1] [nM],inhibition (NCI-H2122),AUC [3] [ng·h/mL],DC50 [4] [nM],DC50 [5] [nM],DC50 [6] [nM],DC50 [7] [nM],AUClast [8] [ng·h/mL],fold change (FC) [9],Cmax [11] [ng/mL],DC50 [12] [nM],DC50 [13] [nM],t1/2 [14] [h],fold change (FC) [15],Cmax [16] [ng/mL],inhibition (NCI-H1568),IC50 [17] [nM],Activity [18],DC50 [19] [nM],also measured
Nc1nnc(-c2ccccc2O)cc1N1CCN(Cc2ccc(N3CCN(CCOc4cccc5c4C(=O)N(C4CCC(=O)NC4=O)C5=O)CC3)c(F)c2)CC1 (stereo unspecified),Dose-dependent-effect,9100,Dose-dependent-effect,27108.3,149,1.6,8.1,19,4743,0.368,2039.7,1,10.3,13,0.501,587,Dose-dependent-effect,11,Active; More Potent And Fastest Degradation Observed,1.2,"IC50 ([2]; Homo sapiens, NCI-H2122, read-out: IC50): 9100 nM; Activity [10]: < 20%; AUClast [20]: 19365.3 ng·h/mL; IC50 (NCI-H1693): 11 nM; inhibition (NCI-H1693): Dose-dependent-effect; DC50 [21]: 16 nM"
Nc1nnc(-c2ccccc2O)cc1N1CCN(Cc2ccc(N3CCC(CN4CCN(c5ccc6c(c5)C(=O)N(C5CCC(=O)NC5=O)C6=O)CC4)CC3)c(F)c2)CC1 (stereo unspecified),Dose-dependent-effect,10000,Dose-dependent-effect,68813,381,1.2,69,135,12079.3,0.935,1756.3,6.4,12.7,44.8,0.33,649.3,Dose-dependent-effect,78,Active,10.6,"IC50 ([2]; dose 0.001-10 µM, time 9-14 day): 10000 nM; AUClast [20]: 23213.7 ng·h/mL; IC50 (NCI-H1693): 78 nM; inhibition (NCI-H1693): Dose-dependent-effect; DC50 [21]: 60 nM"
